This note sets out measurements from ChEMBL document CHEMBL1177650, “Synthesis, structural elucidation and in vitro antiparasitic activity against Trypanosoma cruzi and Leishmania chagasi parasites of novel tetrahydro-1-benzazepine derivatives” (Bioorg Med Chem, 2010).

Each structure is given as a SMILES string.

Data set [1] relates to Leishmania chagasi. Nature of the data set: Antileishmanial activity against Leishmania chagasi MHOM/BR/74/PP75 promastigotes after 72 hrs by haemocytometry. In kind it is functional, organism-based. Particulars: MHOM/BR/74/PP75, 72 h. Summed up: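 Late-phase L. chagasi promastigotes, grown at 28 °C in RPMI 1640 with hemin, HEPES and 10% hiSBF, exposed to threefold serial dilutions (0.3–100 μM) for 72 h at 28 °C; untreated controls. Growth inhibition from haemocytometer counts; IC50/IC90 by sigmoidal regression; triplicates, repeated twice.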

A short description of data set [2]: Selectivity index, CC50 for human THP1 cells to IC50 for Leishmania chagasi MHOM/BR/74/PP75 amastigotes. Type of data set: functional, THP-1. The gist of the method:
(§1)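 Selectivity index computed as CC50 in THP-1 cells divided by IC50 against the L. chagasi stage named in the line.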

The subject of data set [3] is Leishmania chagasi. Nature of the data set: Antileishmanial activity against Leishmania chagasi MHOM/BR/74/PP75 amastigotes infected in human THP1 cells after 5 days by Giemsa staining. Particulars: MHOM/BR/74/PP75, THP-1, 120 h. Type of data set: functional, organism-based. Summed up: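 THP-1 cells (RPMI, 5% hiSBF, 37 °C, 5% CO2) transformed, then infected 24 h with late-phase L. chagasi promastigotes at parasite:cell 10:1. Treated with compound dilutions (top 100 μM) 5 days at 37 °C, 5% CO2, medium changed once after 3 days. Infected cells counted per 300 cells on methanol-fixed Giemsa slides; IC50/IC90 by sigmoidal regression; triplicates, repeated twice.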

Data set [4] can be described thus: Selectivity index, CC50 for human THP1 cells to IC50 for Leishmania chagasi MHOM/BR/74/PP75 promastigotes. Type of data set: functional, THP-1. The gist of the method: as §1
Data set [5] is described as follows: Selectivity index, CC50 for african green monkey Vero cells to IC50 for Trypanosoma cruzi 320I01 epimastigote. In kind it is functional. The gist of the method: (§2)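 Selectivity index computed as CC50 in Vero cells divided by IC50 against the T. cruzi stage named in the line.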
In data set [6] the test system is Trypanosoma cruzi. The data set is described as follows: Antitrypanosomal activity against Trypanosoma cruzi 320I01 amastigotes infected in african green monkey Vero cells after 5 days by Giemsa staining. In kind it is functional, organism-based. Particulars: 320I01, Vero, 120 h. Summed up:
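Vero cells (RPMI, 5% hiSBF, 37 °C, 5% CO2) infected 24 h with tissue-derived T. cruzi trypomastigotes at parasite:cell 10:1. Compound dilutions (top 100 μM) applied 5 days at 37 °C, 5% CO2, medium changed once at day 3. Infected cells scored per 300 cells on methanol-fixed Giemsa preparations; IC50/IC90 by sigmoidal regression; triplicates, two experiments.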

Data set [7] can be described thus: Cytotoxicity against african green monkey Vero cells after 72 hrs by MTT assay. In kind it is cell-based. Particulars: chlorocebus sabaeus. The gist of the method:
(§3)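 Vero or transformed THP-1 cells incubated with compound (0.3–300 μM) 72 h at 37 °C, 5% CO2; untreated controls. MTT read-out, formazan OD at 580 nm; % cytotoxicity = 100 × (OD control − OD treated)/OD control. CC50/CC90 by sigmoidal regression; triplicates, repeated twice. DMSO stocks 100× concentrated, diluted in medium.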

Data set [8] is described as follows: Cytotoxicity against human THP1 cells after 72 hrs by MTT assay. In kind it is cell-based. Particulars: THP-1 cells. Summed up: as §3
A short description of data set [9]: Selectivity index, CC50 for african green monkey Vero cells to IC50 for Trypanosoma cruzi 320I01 amastigotes. Type of data set: functional. The gist of the method:
as §2

Data set [10] concerns Trypanosoma cruzi. The data set is described as follows: Antitrypanosomal activity against Trypanosoma cruzi 320I01 epimastigotes after 72 hrs by haemocytometry. In kind it is functional, organism-based. As to conditions: 320I01, 72 h. The gist of the method: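 Late-phase T. cruzi epimastigotes cultured in LIT medium with hiFCS at 28 °C; threefold serial dilutions (0.3–100 μM) for 72 h at 28 °C, untreated controls. Parasites counted in a haemocytometer; IC50/IC90 by sigmoidal regression; each concentration in triplicate, two experiments.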

Consider `O[C@@H]1Cc2cc(Br)ccc2N[C@H](c2ccccc2)C1` (relative stereo), for which the 50% inhibitory concentration (IC50) with Leishmania chagasi [1] turned out to be 45 µM; in the data set with Leishmania chagasi [3], 97.7 µM; with Trypanosoma cruzi [6], 97.8 µM; in the data set on Trypanosoma cruzi [10], 15.7 µM. Moreover, the IC90 in the data set with Leishmania chagasi [1] is more than 100 µM; in the data set with Leishmania chagasi [3], more than 100 µM; in the data set on Trypanosoma cruzi [6], 99.4 µM; in the data set with Trypanosoma cruzi [10], 57.4 µM. Moreover, the “Selectivity Index” value is recorded as more than 1 in data set [2], 4.1 in data set [4], 2.68 in data set [5] and 0.43 in data set [9]. Besides, the figures for the CC50 at 72 h in data set [7] and in [8] were 42.1 µM and 185 µM, respectively. Further, the CC90 at 72 h in [7] and in data set [8] was more than 300 µM in each case.
Consider `Clc1ccc2c(c1)C[C@H]1C[C@@H](c3ccccc3Cl)N2O1` (relative stereo), for which the IC50 in the data set with Leishmania chagasi [1] was 51.3 µM; in the data set with Leishmania chagasi [3] it was more than 100 µM; with Trypanosoma cruzi [6], more than 100 µM; with Trypanosoma cruzi [10], 17.6 µM. In addition, the IC90 is more than 100 µM with Leishmania chagasi [1], more than 100 µM with Leishmania chagasi [3], more than 100 µM in the data set with Trypanosoma cruzi [6] and 43.9 µM in the data set with Trypanosoma cruzi [10]. The “Selectivity Index” value is reported as more than 3 in data set [2], more than 5 in data set [4], 6.17 in data set [5] and more than 1 in data set [9]. The CC50 at 72 h in data set [7] is 109 µM; in [8] it was more than 300 µM. For the same molecule, the CC90 at 72 h in [7] and in [8] was more than 300 µM throughout.
As to `Fc1ccccc1[C@@H]1C[C@@H]2Cc3cc(Cl)ccc3N1O2` (relative stereo), the IC50 is 23.8 µM in the data set on Leishmania chagasi [1], more than 100 µM with Leishmania chagasi [3], more than 100 µM with Trypanosoma cruzi [6] and 18.9 µM in the data set on Trypanosoma cruzi [10]. Moreover, the IC90 in the data set on Leishmania chagasi [1] was 67.3 µM; in the data set on Leishmania chagasi [3] it was more than 100 µM; in the data set with Trypanosoma cruzi [6] it was more than 100 µM; in the data set on Trypanosoma cruzi [10], 38.1 µM. In addition, the “Selectivity Index” value is recorded as more than 3 in data set [2], more than 12 in data set [4], 6.51 in data set [5] and more than 1 in data set [9]. Further, the figures for the CC50 at 72 h in [7] and in data set [8] were 123 µM and more than 300 µM, respectively. Also, the CC90 at 72 h in data set [7] and in [8] was more than 300 µM in each case.
As for `Clc1cccc(Cl)c1[C@@H]1C[C@@H]2Cc3ccccc3N1O2` (relative stereo), the IC50 with Leishmania chagasi [1], with Leishmania chagasi [3], with Trypanosoma cruzi [6] and in the data set with Trypanosoma cruzi [10] was more than 100 µM throughout. The IC90 in the data set on Leishmania chagasi [1], with Leishmania chagasi [3], in the data set with Trypanosoma cruzi [6] and in the data set with Trypanosoma cruzi [10] was more than 100 µM each time. The “Selectivity Index” value in data set [2], in data set [4], in data set [5] and in [9] was more than 3 throughout. The CC50 at 72 h in data set [7] and in data set [8] was more than 300 µM in each case. Moreover, the CC90 at 72 h in [7] and in [8] was more than 300 µM in each case.
For `Fc1cccc(Cl)c1[C@@H]1C[C@@H]2Cc3ccccc3N1O2` (relative stereo), the IC50 with Leishmania chagasi [1] was more than 100 µM; in the data set with Leishmania chagasi [3], more than 100 µM; with Trypanosoma cruzi [6] it was more than 100 µM; with Trypanosoma cruzi [10] it was 17.7 µM. The IC90 in the data set with Leishmania chagasi [1], in the data set on Leishmania chagasi [3], with Trypanosoma cruzi [6] and with Trypanosoma cruzi [10] was more than 100 µM in each case. The “Selectivity Index” value in data set [2] is more than 3; in data set [4], more than 3; in [5], more than 17; in data set [9], more than 3. For the same molecule, the CC50 at 72 h in [7] and in [8] was more than 300 µM in each case. Further, the CC90 at 72 h in data set [7] and in [8] was more than 300 µM in each case.
With `Clc1ccc2c(c1)C[C@H]1C[C@@H](c3c(Cl)cccc3Cl)N2O1` (relative stereo), the IC50 is 71 µM with Leishmania chagasi [1], more than 98.2 µM in the data set with Leishmania chagasi [3], more than 98.2 µM in the data set with Trypanosoma cruzi [6] and more than 100 µM in the data set with Trypanosoma cruzi [10]. For the same molecule, the IC90 with Leishmania chagasi [1] is more than 100 µM; with Leishmania chagasi [3], more than 98.2 µM; with Trypanosoma cruzi [6], more than 98.2 µM; in the data set on Trypanosoma cruzi [10], more than 100 µM. Besides, the “Selectivity Index” value in data set [2] is more than 3; in data set [4], 4.15; in [5], more than 0.56; in data set [9], more than 0.58. For the same molecule, the results for the CC50 at 72 h in [7] and in data set [8] were 57 µM and more than 295 µM, respectively. Also, the CC90 at 72 h in [7] and in data set [8] was more than 295 µM each time.
Take `Fc1cccc(Cl)c1[C@@H]1C[C@@H]2Cc3cc(Cl)ccc3N1O2` (relative stereo): the IC50 was more than 100 µM in the data set with Leishmania chagasi [1], more than 100 µM in the data set on Leishmania chagasi [3], more than 100 µM in the data set with Trypanosoma cruzi [6] and 48.1 µM in the data set on Trypanosoma cruzi [10]. Further, the IC90 in the data set with Leishmania chagasi [1], in the data set on Leishmania chagasi [3], in the data set with Trypanosoma cruzi [6] and in the data set with Trypanosoma cruzi [10] was more than 100 µM each time. The “Selectivity Index” value was more than 3 in data set [2], more than 3 in [4], more than 6 in data set [5] and more than 3 in [9]. The CC50 at 72 h in [7] and in data set [8] was more than 300 µM each time. The CC90 at 72 h in data set [7] and in [8] was more than 300 µM each time.
Turning to `O[C@@H]1Cc2ccccc2N[C@H](c2ccccc2)C1` (relative stereo), the IC50 in the data set with Leishmania chagasi [1] is more than 100 µM; in the data set on Leishmania chagasi [3], more than 100 µM; in the data set on Trypanosoma cruzi [6], more than 100 µM; in the data set on Trypanosoma cruzi [10] it was 31.8 µM. The 90% effect concentration (IC90) in the data set on Leishmania chagasi [1], with Leishmania chagasi [3], with Trypanosoma cruzi [6] and in the data set with Trypanosoma cruzi [10] was more than 100 µM in each case. Further, the “Selectivity Index” value in data set [2] is more than 3; in data set [4], more than 3; in data set [5], more than 9; in [9], more than 3. The CC50 at 72 h in [7] and in data set [8] was more than 300 µM throughout. Further, the CC90 at 72 h in data set [7] and in data set [8] was more than 300 µM in each case.
Consider `O[C@@H]1Cc2cc(OC(F)(F)F)ccc2N[C@H](c2ccccc2)C1` (relative stereo), for which the IC50 in the data set on Leishmania chagasi [1] is 35.5 µM; in the data set on Leishmania chagasi [3], more than 100 µM; in the data set with Trypanosoma cruzi [6] it was more than 100 µM; in the data set on Trypanosoma cruzi [10] it was 26.6 µM. Also, the IC90 in the data set on Leishmania chagasi [1] is 43.2 µM; in the data set with Leishmania chagasi [3], more than 100 µM; in the data set with Trypanosoma cruzi [6], more than 100 µM; in the data set with Trypanosoma cruzi [10] it was 60.4 µM. The “Selectivity Index” value is recorded as more than 1 in [2], 2.92 in [4], 4.64 in data set [5] and more than 1 in data set [9]. Further, the CC50 at 72 h is 124 µM in data set [7] and 104 µM in data set [8]. The CC90 at 72 h in [7] is 263 µM; in data set [8], more than 300 µM.
